Experimental data: ChEMBL document CHEMBL1139681, “Discovery of orally active butyrolactam 11beta-HSD1 inhibitors” (Bioorg Med Chem Lett, 2006)

Experiments:
[1] = molecular target: 11-beta-hydroxysteroid dehydrogenase 1 (Mus musculus) (UniProt P50172); assay: Inhibition of DIO mouse liver 11beta-HSD1at 30 mg/kg, po after 16 hrs; type: organism-based; parameters: dose 30 mg/kg; conditions: at 30 mg/kg
Method in brief: (§1)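 DIO mice given a single 30 mpk dose; 11β-HSD1 inhibition in liver and fat measured ex vivo at 1, 7 and 16 h post-dose.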

[2] = molecular target: 11-beta-hydroxysteroid dehydrogenase 1 (Mus musculus) (UniProt P50172); assay: Inhibition of DIO mouse liver 11beta-HSD1at 30 mg/kg, po after 1 hr; type: organism-based; parameters: dose 30 mg/kg; conditions: at 30 mg/kg; method in brief: as §1
[3] = molecular target: 11-beta-hydroxysteroid dehydrogenase 1 (Mus musculus) (UniProt P50172); assay: Inhibition of DIO mouse epididymal fat pad 11beta-HSD1 at 30 mg/kg, po after 7 hrs; type: organism-based; parameters: dose 30 mg/kg; method in brief: as §1
[4] = molecular target: 11-beta-hydroxysteroid dehydrogenase 1 (Mus musculus) (UniProt P50172); assay: Inhibition of DIO mouse epididymal fat pad 11beta-HSD1 at 30 mg/kg, po after 16 hrs; type: organism-based; parameters: dose 30 mg/kg; method in brief: as §1
[5] = molecular target: 11-beta-hydroxysteroid dehydrogenase 1 (Mus musculus) (UniProt P50172); assay: Inhibition of DIO mouse epididymal fat pad 11beta-HSD1 at 30 mg/kg, po after 1 hr; type: organism-based; parameters: dose 30 mg/kg; method in brief: as §1
[6] = molecular target: 11-beta-hydroxysteroid dehydrogenase 1 (Mus musculus) (UniProt P50172); assay: Inhibition of DIO mouse liver 11beta-HSD1at 30 mg/kg, po after 7 hrs; type: organism-based; parameters: dose 30 mg/kg; conditions: at 30 mg/kg; method in brief: as §1
[7] = molecular target: 11-beta-hydroxysteroid dehydrogenase 1 (Mus musculus, UniProt P50172); assay: Inhibition of mouse 11beta-HSD1
[8] = molecular target: T1, 11-beta-hydroxysteroid dehydrogenase type 2 (Mus musculus, UniProt P51661); assay: Inhibition of mouse 11beta-HSD2
T1 sequence (P51661 whole entry): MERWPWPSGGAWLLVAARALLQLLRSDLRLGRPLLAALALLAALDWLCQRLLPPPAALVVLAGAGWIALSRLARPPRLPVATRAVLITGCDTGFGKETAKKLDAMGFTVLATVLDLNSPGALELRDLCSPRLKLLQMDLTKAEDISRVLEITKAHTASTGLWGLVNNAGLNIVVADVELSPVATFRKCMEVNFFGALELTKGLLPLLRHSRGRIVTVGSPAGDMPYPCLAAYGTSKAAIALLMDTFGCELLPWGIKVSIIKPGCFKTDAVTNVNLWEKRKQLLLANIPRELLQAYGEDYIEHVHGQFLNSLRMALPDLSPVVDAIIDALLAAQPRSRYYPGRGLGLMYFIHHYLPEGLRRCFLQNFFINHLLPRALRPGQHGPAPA

[9] = Stability in mouse liver microsomes after 30 min; type: ADME, Microsome; conditions: for remaining at 0.5 h: liver microsomes, read-out: Stability
Method in brief: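 Percent parent remaining after a 30-min incubation with mouse liver microsomes.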

[10] = molecular target: T2, 11-beta-hydroxysteroid dehydrogenase 1 (Homo sapiens, UniProt P28845); assay: Inhibition of human 11beta-HSD1
[11] = molecular target: T3, 11-beta-hydroxysteroid dehydrogenase type 2 (Homo sapiens, UniProt P80365); assay: Inhibition of human 11beta-HSD2
T3 sequence (P80365 whole entry): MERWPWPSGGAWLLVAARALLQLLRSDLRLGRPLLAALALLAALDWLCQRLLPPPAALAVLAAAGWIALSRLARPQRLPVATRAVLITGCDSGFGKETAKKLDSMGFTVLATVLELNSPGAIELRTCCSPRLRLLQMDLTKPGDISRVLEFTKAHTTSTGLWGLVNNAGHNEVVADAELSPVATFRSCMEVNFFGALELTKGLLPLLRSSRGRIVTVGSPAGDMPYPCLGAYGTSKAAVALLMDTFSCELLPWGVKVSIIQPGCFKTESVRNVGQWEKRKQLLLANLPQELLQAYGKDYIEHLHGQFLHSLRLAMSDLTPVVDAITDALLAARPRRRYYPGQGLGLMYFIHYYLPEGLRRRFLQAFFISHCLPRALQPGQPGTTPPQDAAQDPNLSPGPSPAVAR

[12] = molecular target: T2, 11-beta-hydroxysteroid dehydrogenase 1; assay: Inhibition of human 11beta-HSD1 expressed in HEK293 cells; type: cell-based
[13] = test system: Mus musculus; assay: Effect on body weight in DIO C57BL/6J mouse at 5 mg/kg, po; type: functional
Method in brief: (§2)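 Male C57BL/6J mice (5–6 weeks at purchase) made obese on high-fat diet, group-housed, 12 h light/dark cycle. Conditioned to oral gavage beforehand; assigned to groups of equal mean body weight. Dosed po bid (08:00, 15:00) in 1% Tween 80 in water, 4 ml/kg, for 14 days; lean and high-fat vehicle controls. Plasma analytes measured after 4 h fast; Dunnett's test.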

[14] = test system: Mus musculus; assay: Lowering of plasma insulin level in DIO C57BL/6J mouse at 5 mg/kg, po after 4 hr fasting; type: functional; method in brief: as §2
[15] = test system: Mus musculus; assay: Lowering of plasma glucose level in DIO C57BL/6J mouse at 5 mg/kg, po after 4 hr fasting; type: functional; method in brief: as §2
[16] = test system: Mus musculus; assay: Effect on plasma triglyceride level in DIO C57BL/6J mouse at 5 mg/kg, po after 4hrs fasting; type: functional; method in brief: as §2
[17] = test system: Mus musculus; assay: Effect on body weight in DIO C57BL/6J mouse at 30 mg/kg, po; type: functional; method in brief: as §2
[18] = test system: Mus musculus; assay: Lowering of plasma insulin level in DIO C57BL/6J mouse at 30 mg/kg, po after 4hrs fasting; type: functional; method in brief: as §2
[19] = test system: Mus musculus; assay: Lowering of plasma glucose level in DIO C57BL/6J mouse at 30 mg/kg, po after 4 hr fasting; type: functional; method in brief: as §2
[20] = test system: Mus musculus; assay: Effect on plasma triglyceride level in DIO C57BL/6J mouse at 30 mg/kg, po after 4 hr fasting; type: functional; method in brief: as §2
[21] = Plasma clearance in mouse at 5 mg/kg, iv and 10 mg/kg, po; type: ADME, organism-based
Method in brief: (§3)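 Mouse PK; parameters derived from iv dosing at 5 mg/kg and oral (po) dosing at 10 mg/kg.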

[22] = Half life in mouse at 5 mg/kg, iv and 10 mg/kg, po; type: ADME, organism-based; conditions: in vivo; method in brief: as §3
[23] = Bioavailability in mouse at 5 mg/kg, iv and 10 mg/kg, po; type: ADME, organism-based; conditions: in vivo; method in brief: as §3

Chain of 11-beta-hydroxysteroid dehydrogenase 1 (Mus musculus, UniProt P50172) (P50172 whole entry): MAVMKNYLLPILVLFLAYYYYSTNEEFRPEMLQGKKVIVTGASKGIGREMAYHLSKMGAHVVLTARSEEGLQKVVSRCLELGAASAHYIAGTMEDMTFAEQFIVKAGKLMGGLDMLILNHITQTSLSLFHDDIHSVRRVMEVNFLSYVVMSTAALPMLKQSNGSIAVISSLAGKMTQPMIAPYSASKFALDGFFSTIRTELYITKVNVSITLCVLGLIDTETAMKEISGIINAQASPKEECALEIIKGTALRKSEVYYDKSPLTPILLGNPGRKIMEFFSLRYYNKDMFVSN
Chain of 11-beta-hydroxysteroid dehydrogenase 1 (Mus musculus) (P50172 whole entry, looked up): as the sequence (P50172 whole entry) above
T2 sequence (P28845 whole entry): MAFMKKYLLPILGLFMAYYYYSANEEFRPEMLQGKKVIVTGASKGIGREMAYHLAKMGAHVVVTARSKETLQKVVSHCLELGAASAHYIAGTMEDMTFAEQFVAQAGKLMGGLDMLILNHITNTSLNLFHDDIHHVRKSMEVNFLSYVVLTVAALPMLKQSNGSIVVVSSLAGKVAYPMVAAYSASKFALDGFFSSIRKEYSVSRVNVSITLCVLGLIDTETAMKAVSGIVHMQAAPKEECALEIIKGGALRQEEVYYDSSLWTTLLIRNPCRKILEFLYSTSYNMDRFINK

Row | Structure (SMILES) | IC50 [7] | IC50 [8] | remaining at 0.5 h [9] | IC50 [10] | IC50 [11] | IC50 [12] | also measured
1 | CC1(C)C(=O)N([C@H]2C3CCCC2C[C@@H](C(N)=O)C3)CC1COc1ccc(C#N)cn1 (stereo in doubt; 31) [listing 1 of 2 here] |  |  |  |  |  |  | inhibition [1]: 14%; inhibition [2]: 73%; inhibition [3]: 30%; inhibition [4]: 17%; inhibition [5]: 68%; inhibition [6]: 33%
2 | N#Cc1ccc(OCC2CC(=O)N(C3CCCCCC3)C2)nc1 (centres undefined) | 10000 nM |  |  |  |  |  | 
3 | CC1(C)C(=O)N([C@H]2C3CC4CC2C[C@](c2nnn[nH]2)(C4)C3)CC1COc1ccc(C(F)(F)F)cn1 (some centres undefined) | 430 nM | 1600 nM |  | 310 nM | 630 nM | 230 nM | 
4 | CC1(C)C(=O)N(C2CCCN(C(N)=O)CC2)CC1COc1ccc(C#N)cn1 (centres undefined) |  |  |  |  |  |  | Ki [10]: 190 nM; Ki [7]: 250 nM
5 | CN(CCOc1ccc(CC2SC(=O)NC2=O)cc1)c1ccccn1 (centres undefined) [ROSIGLITAZONE] |  |  |  |  |  |  | Activity [13]: 41.6 g; Activity [14]: 0.97 ng/mL; Activity [15]: 143.4 mg/dL; Activity [16]: 50.8 mg/dL
6 | CC1(C)C(=O)N([C@H]2C3CC4CC2C[C@](C(N)=O)(C4)C3)CC1COc1ccc(-n2cncn2)cc1 (some centres undefined) | 32 nM | 8000 nM |  | 41 nM | 1600 nM | 43 nM | 
7 | CC#C[C@]1(O)CC[C@H]2[C@@H]3CCC4=CC(=O)CCC4=C3[C@@H](c3ccc(N(C)C)cc3)C[C@@]21C [MIFEPRISTONE] |  |  |  |  |  |  | Activity [17]: 39.5 g; Activity [18]: 1.5 ng/mL; Activity [19]: 147.5 mg/dL; Activity [20]: 43.2 mg/dL
8 | C[C@H]1C(=O)N(C2CCCCCC2)C[C@@H]1COc1ccc(C#N)cn1 | 75 nM |  |  |  |  |  | 
9 | NC(=O)[C@]12CC3CC(C1)[C@@H](N1CCC(Cc4ccccc4)C1=O)C(C3)C2 (some centres undefined) |  |  |  | 35 nM | > 30000 nM |  | 
10 | O=C1C(Cc2ccccc2)CCN1C1C2CC3CC(C2)CC1C3 (centres undefined) |  |  |  | 64 nM | > 10000 nM |  | 
11 | O=C1C(Cc2ccccc2)CCN1[C@H]1C2CC3CC1C[C@](O)(C3)C2 (some centres undefined) |  |  |  | 832 nM | > 10000 nM |  | 
12 | CC1(C)C(=O)N([C@H]2C3CC4CC2C[C@](C(=N)N)(C4)C3)CC1COc1ccc(C(F)(F)F)cn1 (some centres undefined) | 110 nM | > 100000 nM | 100% |  |  |  | 
13 | CC1(C)C(=O)N([C@H]2C3CC4CC2C[C@](C(N)=O)(C4)C3)CC1COc1ccc(-n2ccnc2)cc1 (some centres undefined) | 41 nM | 14000 nM | 28% | 76 nM | 1800 nM | 28 nM | 
14 | O=C1C(Cc2ccccc2)CCN1C1CCCCC1 (centres undefined) |  |  |  | 107 nM | > 10000 nM |  | 
15 | CC1(C)C(=O)N([C@H]2C3CC4CC2C[C@](C(=N)NO)(C4)C3)CC1COc1ccc(C(F)(F)F)cn1 (some centres undefined) | 14 nM | 60000 nM | 67% |  |  |  | 

Continued, in another order:

Row | IC50 [7] | IC50 [8] | remaining at 0.5 h [9] | IC50 [10] | IC50 [11] | IC50 [12] | Structure (SMILES) | also measured
16 | 10 nM | 100000 nM | 91% |  |  |  | CC1(C)C(=O)N(C23CCC(C(N)=O)(CC2)CC3)CC1COc1ccc(C#N)cn1 (centres undefined) | 
17 |  | > 100000 nM | 12% |  | > 100000 nM | 510 nM | CC1(C)C(=O)N([C@H]2C3CCCC2C[C@H](C(N)=O)C3)CC1COc1ccc(C#N)cn1 (some centres undefined) | Ki [10]: 29 nM; Ki [7]: 17 nM
18 | 62 nM | 100000 nM |  |  |  |  | CC1(C)C(=O)N(C2CCCCCC2)CC1COc1ccc(C#N)cn1 (centres undefined) | 
19 |  | > 100000 nM |  |  | > 30000 nM | 518 nM | CCOC(=O)[C@H]1[C@@H]2CCC(N3CC(COc4ccc(C#N)cn4)C(C)(C)C3=O)CC[C@@H]21 (some centres undefined) | Ki [10]: 50 nM; Ki [7]: 260 nM
20 | 3 nM | > 50000 nM |  | 7 nM | 15000 nM | 39 nM | CC1(C)C(=O)N([C@H]2C3CCCC2C[C@@H](C(N)=O)C3)CC1COc1ccc(C#N)cn1 (stereo in doubt; 31) [listing 2 of 2 here] | clearance [21]: 23.3 mL/min/kg; half-life [22]: 1.3 h; Stability ([9]; microsomes, 0.5 h): 88%; bioavailability [23]: 63.9%
21 | 9 nM | 100000 nM | 92% | 5 nM | 22000 nM | 46 nM | CC1(C)C(=O)N([C@H]2C3CCCC2C[C@@H](C(N)=O)C3)CC1COc1ccc(C#N)cn1 (stereo in doubt; 32) | 
22 | 2 nM | 10000 nM | 97% |  |  |  | CC1(C)C(=O)N([C@H]2C3CC4CC2C[C@](C(N)=O)(C4)C3)CC1COc1ccc(C#N)cn1 (some centres undefined) | inhibition [1]: 67%; inhibition [2]: 99%; inhibition [3]: 71%; inhibition [4]: 46%; clearance [21]: 33.3 mL/min/kg; half-life [22]: 1.3 h; inhibition [6]: 94%; bioavailability [23]: 76.6%; Activity [17]: 40.7 g; Activity [18]: 1.31 ng/mL; Activity [19]: 164.7 mg/dL; Activity [20]: 33.3 mg/dL
